According to ChEMBL document CHEMBL1155195 (J Med Chem, 2009):
The source made the active and inactive calls. No cut-off for these calls is given here.

Tests used:
[1] = system: U-937; assay: Cytotoxicity against human U937 cells after 72 hrs by sulforhodamine B assay; type: functional, cell-based; settings: U-937, 72 h
[2] = Binding affinity to zinc assessed as formation of zinc-compound complex by EGTA fluorescence titration assay
[3] = system: U-937; assay: Induction of apoptosis in human U937 cells assessed as late apoptotic cells at 50 uM after 12 hrs by FITC-conjugated annexin V and propidium iodide staining-based flow cytometry; type: functional
How it was run: (§1)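 U-937 cells incubated with compound at 50 μM or vehicle for 12 hours, then co-stained with propidium iodide and FITC-labeled Annexin V; Annexin V-positive/PI-negative cells scored as early apoptotic.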

[4] = system: U-937; assay: Induction of apoptosis in human U937 cells assessed as early apoptotic cells at 50 uM after 12 hrs by FITC-conjugated annexin V and propidium iodide staining-based flow cytometry; type: functional; how it was run: as §1
[5] = system: U-937; assay: Induction of apoptosis in human U937 cells assessed as non-viable necrotic cells at 50 uM after 12 hrs by FITC-conjugated annexin V and propidium iodide staining-based flow cytometry; type: functional; how it was run: as §1
[6] = system: U-937; assay: Induction of apoptosis in human U937 cells assessed as viable cells at 50 uM after 12 hrs by FITC-conjugated annexin V and propidium iodide staining-based flow cytometry; type: functional; settings: U-937, 12 h, read-out: Activity; how it was run: as §1
[7] = molecular target: T1, Caspase-3 (Homo sapiens) (UniProt P42574); assay: Induction of procaspase 3 activation in human SK-MEL-5 cells assessed as caspase 3 cytoplasmic colocalization at 25 uM after 1 hr by immunofluorescent staining-based confocal microscopy; type: cell-based
T1 sequence (whole entry): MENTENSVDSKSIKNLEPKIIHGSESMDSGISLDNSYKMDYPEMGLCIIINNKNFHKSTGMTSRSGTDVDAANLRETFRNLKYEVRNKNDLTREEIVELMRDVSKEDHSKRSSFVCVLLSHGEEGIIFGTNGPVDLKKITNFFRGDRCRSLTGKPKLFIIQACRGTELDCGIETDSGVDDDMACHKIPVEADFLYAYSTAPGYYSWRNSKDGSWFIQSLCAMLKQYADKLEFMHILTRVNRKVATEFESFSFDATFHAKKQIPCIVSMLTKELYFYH
How it was run: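 SK-MEL-5 cells given DMSO or 25 μM compound for 1 hour, washed with phenol red-free medium, incubated 2 more hours, fixed, stained with rabbit anti-caspase-3 antibody (recognizes procaspase-3 and caspase-3) plus anti-rabbit Alexa Fluor 647 secondary, mounted and imaged by multiphoton confocal microscopy.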

[8] = molecular target: T1, Caspase-3 (Homo sapiens); assay: Induction of procaspase 3 activation in human SK-MEL-5 cells at 25 uM after 1 hr by immunofluorescent staining-based confocal microscopy in presence of 25 uM caspase 3/7 inhibitor FAM-DEVD-fmk; type: cell-based
How it was run: (§2)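 Live SK-MEL-5 cells treated with DMSO or compound (25 μM) together with FAM-DEVD-fmk (25 μM), a fluorescent irreversible active-site caspase-3/-7 label, for 1 hour; washed in phenol red-free medium, incubated 2 hours further, then imaged by multiphoton confocal microscopy.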

[9] = molecular target: T1, Caspase-3 (Homo sapiens); assay: Activation of 6xHis-tagged recombinant caspase 3 expressed in Escherichia coli BL21 (DE3) at 50 uM after 30 mins in presence of zinc ion
[10] = system: SK-MEL-5; assay: Zinc chelating activity in human SK-MEL-5 cells assessed as appearance of punctate cytoplasmic staining pattern at 25 uM after 1 hr by immunofluorescent staining-based confocal microscopy; type: functional, cell-based
How it was run: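 Live SK-MEL-5 cells incubated 1 hour with 25 μM fluorescent derivative, washed with phenol red-free medium, incubated 2 further hours; DNA stained with SYBR green; imaged by multiphoton confocal microscopy for subcellular, punctate cytoplasmic fluorescence.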

[11] = molecular target: T1, Caspase-3 (Homo sapiens); assay: Induction of procaspase 3 activation in human SK-MEL-5 cells assessed as caspase 3 cytoplasmic colocalization at 25 uM after 1 hr by immunofluorescent staining-based confocal microscopy in presence of 25 uM caspase 3/7 inhibitor FAM-DEVD-fmk; type: cell-based; how it was run: as §2
[12] = molecular target: T1, Caspase-3 (Homo sapiens); assay: Inhibition of 6xHis-tagged recombinant caspase 3 expressed in Escherichia coli BL21 (DE3) at 10 uM after 30 mins in absence of zinc ion

Row | SMILES | Kd [2] | IC50 [1] | other results
1 | O=C(CN1CCN(Cc2ccccc2)CC1)N/N=C/c1ccccc1S | > 10 µM | > 100 µM | 
2 | C=CCc1cccc(/C=N/NC(=O)CN2CCN(Cc3ccncc3)CC2)c1O | 0.08 µM | 21 µM | 
3 | O=C(CN1CCN(Cc2ccccc2)CC1)NCCc1ccccc1O | > 10 µM | > 100 µM | 
4 | C=CCc1cccc(/C=N/NC(=O)CN2CCN(Cc3cccc(Cn4cc(CNC(=O)Cc5c(C)c6cc(S(=O)(=O)O)c(N)cc6oc5=O)nn4)c3)CC2)c1O | 0.061 µM | 14.8 µM | Activity [7]: Active; Activity [9]: 20%; Activity [10]: Active; Activity [11]: Active
5 | O=C(CN1CCN(Cc2ccccc2)CC1)N/N=C/c1ccccc1 | > 10 µM | > 100 µM | 
6 | O=C(CN1CCN(Cc2ccccc2)CC1)NCc1ccccc1O | > 10 µM | > 100 µM | 
7 | COc1ccc(OC)c(CN2CCN(CC(=O)N/N=C/c3ccccc3O)CC2)c1 | 0.065 µM | 12 µM | 
8 | C=CCc1cccc(/C=N/NC(=O)CN2CCN(Cc3ccccc3)CC2)c1OC | > 10 µM | 32 µM | 
9 | Nc1ccccc1/C=N/NC(=O)CN1CCN(Cc2ccccc2)CC1 | > 10 µM | > 100 µM | 
10 | C=CCc1cccc(CNNC(=O)CN2CCN(Cc3ccccc3)CC2)c1O | > 10 µM | 59 µM | 
11 | O=C(CN1CCN(Cc2ccccc2)CC1)N/N=C/c1ccccc1Cl | > 10 µM | 57 µM | 
12 | CSc1ccccc1/C=N/NC(=O)CN1CCN(Cc2ccccc2)CC1 | > 10 µM | 61 µM | 
13 | O=C(CN1CCN(Cc2ccccc2)CC1)N/N=C/c1ccccc1SSc1ccccc1/C=N/NC(=O)CN1CCN(Cc2ccccc2)CC1 | > 10 µM | > 100 µM | 
14 | C=CCc1cccc(/C=N/NC(=O)CN2CCN(Cc3cccnc3)CC2)c1O | 0.062 µM | 14 µM | 
15 | O=C(CN1CCN(Cc2ccccc2)CC1)N/N=C/c1ccccc1C(=O)O | > 10 µM | > 100 µM | 
16 | COC(=O)c1ccccc1/C=N/NC(=O)CN1CCN(Cc2ccccc2)CC1 | > 10 µM | > 100 µM | 
17 | C=CCc1cccc(/C=N/N(C)C(=O)CN2CCN(Cc3ccccc3)CC2)c1O | > 10 µM | 22 µM | 

These reach a lower Kd [2]. Values come first.

Row | Kd [2] | SMILES | IC50 [1] | other results
18 | 0.049 µM | C=CCc1cccc(/C=N/NC(=O)CN2CCC(Cc3ccccc3)CC2)c1O | 2.7 µM | Activity [3]: 10%; Activity [4]: 41%; Activity [5]: 0%; viability at 50 µM [6]: 49%
19 | 0.045 µM | C=CCc1cccc(/C=N/NC(=O)CN2CCN(Cc3cccc([N+](=O)[O-])c3)CC2)c1O | 4.6 µM | 
20 | 0.052 µM | C=CCc1cccc(/C=N/NC(=O)CN2CCN(Cc3ccccc3)CC2)c1O [PAC-1] | 4.8 µM | Activity [3]: 11%; Activity [7]: Active; Activity [8]: Active; Activity [4]: 31%; Activity [5]: 0%; viability at 50 µM [6]: 58%
21 | 0.039 µM | C=CCc1cccc(/C=N/NC(=O)CN2CCN(Cc3cc(OC)ccc3OC)CC2)c1O | 1 µM | 
22 | 0.043 µM | C=CCc1cc(/C=N/NC(=O)CN2CCN(Cc3ccccc3)CC2)c(O)c(CC=C)c1 | 1.8 µM | 
23 | 0.044 µM | C=CCc1cccc(/C=N/NC(=O)CC2CCN(Cc3ccccc3)CC2)c1O | 2.8 µM | inhibition [12]: Active
24 | 0.048 µM | C=CCc1cccc(/C=N/NC(=O)CN2CCN(Cc3ccc(F)cc3)CC2)c1O | 2 µM | Activity [3]: 8%; Activity [4]: 30%; Activity [5]: 0%; viability at 50 µM [6]: 62%
25 | 0.048 µM | C=CCc1cccc(/C=N/NC(=O)CC2CCN(C(=O)OC(C)(C)C)CC2)c1O | 6.5 µM | inhibition [12]: Active
26 | 0.047 µM | C=CCc1cccc(/C=N/NC(=O)CN2CCN(Cc3ccc(OC)cc3)CC2)c1O | 2.7 µM | 
